Consider 19 compounds from ChEMBL document CHEMBL2093137, “WHO-TDR NTD Screening”.

Molecules are shown by their SMILES. Converted amounts (≈) assume the structure as drawn.

In one data set the test system is Brugia malayi. Kind of data set: WHO-TDR: Lymphatic Filariasis. The arrangement: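 tested at 10 µM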. The data set is classed as functional. The gist of the method: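 In a whole-organism assay, Brugia malayi microfilariae were screened against a diverse Life Chemicals library that had been filtered for drug-likeness and reactive groups. That library comprised 10,000 compounds. Activity is expressed as percent inhibition and as IC50.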

Another data set concerns Onchocerca lienalis. Kind of data set: WHO-TDR: Onchocerciasis. In kind it is functional. Also on record: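 at 12.5 µM on microfilariae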. An outline of the steps: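 Microfilariae of Onchocerca ochengi or Onchocerca lienalis, animal pathogens standing in for the human parasite, were exposed to compounds in a whole-organism screen. The compounds came from a 10,000-compound diverse Life Chemicals library filtered for drug-likeness and reactive groups. Results are expressed as percent inhibition and IC50.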

A further data set deals with Plasmodium falciparum K1. Briefly: WHO-TDR: Malaria. In kind it is functional, organism-based, Homo sapiens. Conditions: Erythrocyte. The gist of the method: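 Values are IC50 figures for antiplasmodial potency. They come from a whole-organism screen of 10,000 diverse Life Chemicals compounds against Plasmodium falciparum K1 growing inside human red blood cells, run by previously published standard procedures.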

In a further data set the test system is Trypanosoma cruzi. Briefly: WHO-TDR: Chagas disease. In kind it is functional, organism-based, Homo sapiens. The note with it: MRC5. The gist of the method: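 Intracellular amastigotes of the Trypanosoma cruzi Tulahuen CL2 beta-galactosidase strain, grown in MRC-5SV2 human lung fibroblast host cells, were tested in a whole-organism screen. The compounds came from a 10,000-member diverse Life Chemicals library that had been filtered for drug-likeness and reactive groups. Previously published standard procedures were followed, with a reference drug as positive control, and potency is reported as IC50.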

Data set [1] concerns Trypanosoma brucei brucei. Briefly: WHO-TDR: Human African Trypanosomiasis (HAT). The note with it: Squib-427. In kind it is functional, organism-based. The gist of the method:
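Values are IC50 figures for antiparasitic potency. They come from a whole-organism screen of 10,000 diverse Life Chemicals compounds against bloodstream-form Trypanosoma brucei (Squib 427 strain).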

Another data set relates to Schistosoma mansoni. Briefly: WHO-TDR: Schistosomiasis. In kind it is functional. Also on record: concentration or dose not given beside the values. An outline of the steps: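 In this whole-organism assay, larval and/or adult worms of Schistosoma mansoni (Puerto Rican strain) were exposed to compounds from a diverse Life Chemicals library of 10,000 members. A reference drug served as positive control. Activity is stated as percent inhibition and IC50.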

The test system of the next data set is Leishmania infantum. Kind of data set: WHO-TDR: Leishmaniasis. In kind it is functional, organism-based, Mus musculus. The note with it: Macrophage. An outline of the steps:
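Values are IC50 figures for antiparasitic potency. They come from a whole-organism screen of a 10,000-compound diverse Life Chemicals library against Leishmania infantum MHOM/MA(BE)/67 amastigotes inside murine peritoneal macrophage host cells.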

Data set [2] in a line: WHO-TDR: Cytotoxicity. In kind it is toxicity, cell-based. The note with it: human, MRC5 cells.

`COC(=O)c1ccccc1N(C)C(=O)c1cc2cccnc2n(C)c1=O`: the “% Inhibition” value with Brugia malayi, in the data set with Onchocerca lienalis and in the data set with Schistosoma mansoni was 0% throughout. For the same compound, the IC50 (commonly the concentration needed to halve the response being measured) with Plasmodium falciparum K1 is above 10.5 µg/mL; in the data set on Trypanosoma cruzi, above 10.5 µg/mL; in data set [1] it was above 10.5 µg/mL; in the data set with Leishmania infantum, 0.341 µg/mL (≈ 0.971 µM); in data set [2] it was above 10.5 µg/mL.

Turning to `O=C(COc1ccccc1)Oc1ccc2nc(N3CCN(c4ccccc4)CC3)sc2c1`, the “% Inhibition” value with Brugia malayi, in the data set on Onchocerca lienalis and with Schistosoma mansoni was 0% each time. The 50% inhibitory concentration (IC50) was above 13.4 µg/mL with Plasmodium falciparum K1; 9.76 µg/mL (≈ 21.9 µM) with Trypanosoma cruzi; above 13.4 µg/mL in data set [1]; 1.96 µg/mL (≈ 4.4 µM) with Leishmania infantum; above 13.4 µg/mL in data set [2].

On to `CCc1ccccc1-n1c(C)cn2c3c(=O)n(CC(C)C)c(=O)n(C)c3nc12`, for which the % Inhibition – broadly, the change of the read-out against control, counted positive when it falls – in the data set with Brugia malayi turned out to be 0%; in the data set on Onchocerca lienalis it was 20%; with Schistosoma mansoni, 0%. In addition, the IC50 in the data set on Plasmodium falciparum K1 is 3.29 µg/mL (≈ 8.68 µM); in the data set with Trypanosoma cruzi, above 11.4 µg/mL; in data set [1], 0.342 µg/mL (≈ 0.901 µM); in the data set on Leishmania infantum, above 11.4 µg/mL; in data set [2], above 11.4 µg/mL.

Take `COc1cccc(-n2ccnc2SCC(=O)Nc2ccccc2C(F)(F)F)c1`: the “% Inhibition” value in the data set on Brugia malayi, in the data set on Onchocerca lienalis and in the data set with Schistosoma mansoni was 0% in each case. In addition, the 50% inhibitory concentration (IC50) is above 12.2 µg/mL in the data set with Plasmodium falciparum K1; above 12.2 µg/mL in the data set with Trypanosoma cruzi; 0.422 µg/mL (≈ 1.04 µM) in data set [1]; above 12.2 µg/mL with Leishmania infantum; above 12.2 µg/mL in data set [2].

As for `Cc1ccc(-c2nnc(NC(=O)c3ccc(S(=O)(=O)N4CCc5ccccc5C4)cc3)o2)cc1C`, the “% Inhibition” value with Brugia malayi, in the data set with Onchocerca lienalis and in the data set with Schistosoma mansoni was 0% each time. For the same compound, the half-maximal inhibitory concentration (IC50) in the data set with Plasmodium falciparum K1 is above 14.7 µg/mL; in the data set with Trypanosoma cruzi, 0.538 µg/mL (≈ 1.1 µM); in data set [1] it was 10.1 µg/mL (≈ 20.6 µM); in the data set with Leishmania infantum, above 14.7 µg/mL; in data set [2], 8.86 µg/mL (≈ 18.1 µM).

Turning to `COc1ccc(Cl)c2sc(NC(=O)c3ccc(Cl)cc3Cl)nc12`, the “% Inhibition” value in the data set on Brugia malayi, in the data set on Onchocerca lienalis and in the data set with Schistosoma mansoni was 0% throughout. In addition, the half-maximal inhibitory concentration (IC50) is above 11.6 µg/mL with Plasmodium falciparum K1; 3.62 µg/mL (≈ 9.34 µM) in the data set on Trypanosoma cruzi; above 11.6 µg/mL in data set [1]; 0.377 µg/mL (≈ 0.972 µM) in the data set with Leishmania infantum; 4.96 µg/mL (≈ 12.8 µM) in data set [2].

For `O=C(CCCSc1ccc(F)cc1)Nc1nc(-c2ccccn2)cs1`, the “% Inhibition” value in the data set with Brugia malayi was found to be 0%; in the data set on Onchocerca lienalis, 39.33%; with Schistosoma mansoni it was 0%. Moreover, the half-inhibitory concentration (IC50) in the data set with Plasmodium falciparum K1 is above 11.2 µg/mL; with Trypanosoma cruzi, 0.335 µg/mL (≈ 0.897 µM); in data set [1], 0.363 µg/mL (≈ 0.972 µM); in the data set on Leishmania infantum it was above 11.2 µg/mL; in data set [2], 3.76 µg/mL (≈ 10.1 µM).

In the case of `Cc1ccc(S(=O)(=O)N2CCCc3cc(NC(=O)Oc4ccccc4)ccc32)cc1`, the “% Inhibition” value in the data set on Brugia malayi, with Onchocerca lienalis and in the data set with Schistosoma mansoni was 0% each time. Further, the IC50 was above 12.7 µg/mL in the data set with Plasmodium falciparum K1; above 12.7 µg/mL in the data set with Trypanosoma cruzi; 0.415 µg/mL (≈ 0.982 µM) in data set [1]; above 12.7 µg/mL in the data set on Leishmania infantum; 1.76 µg/mL (≈ 4.17 µM) in data set [2].

For the compound `CCS(=O)(=O)c1cccc(C(=O)Nc2nc3c(s2)CSc2ccccc2-3)c1`, the figures for the “% Inhibition” value with Brugia malayi, with Onchocerca lienalis and in the data set on Schistosoma mansoni were 0%, 46.7% and 75%, respectively. In addition, the half-inhibitory concentration (IC50) with Plasmodium falciparum K1 was above 12.5 µg/mL; in the data set with Trypanosoma cruzi it was 0.412 µg/mL (≈ 0.989 µM); in data set [1], 0.395 µg/mL (≈ 0.948 µM); in the data set with Leishmania infantum, 0.405 µg/mL (≈ 0.972 µM); in data set [2] it was 4 µg/mL (≈ 9.6 µM).

As to `CCOc1ccc(-c2ccc(OCCNS(=O)(=O)c3cc(C)c(C)cc3C)nn2)cc1`, the “% Inhibition” value turned out to be 0% in the data set on Brugia malayi, 13.3% in the data set on Onchocerca lienalis and 0% with Schistosoma mansoni. The IC50 with Plasmodium falciparum K1 was above 13.2 µg/mL; in the data set on Trypanosoma cruzi, 0.752 µg/mL (≈ 1.7 µM); in data set [1], 4.24 µg/mL (≈ 9.6 µM); with Leishmania infantum it was above 13.2 µg/mL; in data set [2] it was above 13.2 µg/mL.

With `O=C(CCCSc1ccccc1)N(Cc1ccncc1)c1nc2c(F)cccc2s1`, the “% Inhibition” value in the data set on Brugia malayi, in the data set on Onchocerca lienalis and with Schistosoma mansoni was 0% in each case. The IC50 in the data set on Plasmodium falciparum K1 was 9.05 µg/mL (≈ 20.7 µM); with Trypanosoma cruzi, 0.816 µg/mL (≈ 1.86 µM); in data set [1] it was 4.15 µg/mL (≈ 9.49 µM); in the data set on Leishmania infantum it was above 13.1 µg/mL; in data set [2] it was above 13.1 µg/mL.

Regarding `COc1ccc(-c2nc(NC(=O)Cc3ccc(SC)cc3)sc2C)cc1`, the “% Inhibition” value with Brugia malayi was found to be 0%; in the data set on Onchocerca lienalis, 45.5%; with Schistosoma mansoni, 0%. In addition, the IC50 in the data set on Plasmodium falciparum K1 came out at 0.271 µg/mL (≈ 0.705 µM); in the data set on Trypanosoma cruzi, 1.95 µg/mL (≈ 5.07 µM); in data set [1] it was 3.73 µg/mL (≈ 9.71 µM); in the data set on Leishmania infantum, 3.73 µg/mL (≈ 9.71 µM); in data set [2], 1.29 µg/mL (≈ 3.37 µM).

As to `O=C(CSc1ccc(-c2ccc(-n3cccn3)cc2)nn1)Nc1ccc2c(c1)OCO2`, the “% Inhibition” value was 0% in the data set on Brugia malayi, 13.3% with Onchocerca lienalis and 0% in the data set with Schistosoma mansoni. Further, the IC50 with Plasmodium falciparum K1 is above 12.9 µg/mL; in the data set with Trypanosoma cruzi, above 12.9 µg/mL; in data set [1], above 12.9 µg/mL; with Leishmania infantum, 0.419 µg/mL (≈ 0.971 µM); in data set [2], above 12.9 µg/mL.

Turning to `CSc1ccccc1-c1nnc(NC(=O)c2ccc(Cl)s2)o1`, the “% Inhibition” value is given as 0% in the data set with Brugia malayi, 86.4% with Onchocerca lienalis and 0% with Schistosoma mansoni. Moreover, the IC50 with Plasmodium falciparum K1 is above 10.6 µg/mL; in the data set on Trypanosoma cruzi it was 0.416 µg/mL (≈ 1.18 µM); in data set [1] it was 0.856 µg/mL (≈ 2.43 µM); with Leishmania infantum, above 10.6 µg/mL; in data set [2] it was above 10.6 µg/mL.

As for `Oc1ccc(Br)cc1/C=N/Nc1ncnc2[nH]cnc12`, the entries for the “% Inhibition” value in the data set on Brugia malayi, in the data set with Onchocerca lienalis and in the data set on Schistosoma mansoni were 50%, -1% and 0%, respectively. Besides, the 50% inhibitory concentration (IC50) in the data set with Plasmodium falciparum K1 is 3.68 µg/mL (≈ 11 µM); with Trypanosoma cruzi, 0.193 µg/mL (≈ 0.579 µM); in data set [1], 0.341 µg/mL (≈ 1.02 µM); with Leishmania infantum it was 3.24 µg/mL (≈ 9.71 µM); in data set [2] it was 0.364 µg/mL (≈ 1.09 µM).

With `CCN(C1CCCCC1)S(=O)(=O)c1ccc(C(=O)Nc2nnc(-c3ccco3)o2)cc1`, the “% Inhibition” value worked out at 0% in the data set on Brugia malayi, 20% with Onchocerca lienalis and 0% in the data set on Schistosoma mansoni. Moreover, the IC50 with Plasmodium falciparum K1 was above 13.3 µg/mL; in the data set on Trypanosoma cruzi, 0.442 µg/mL (≈ 0.994 µM); in data set [1] it was 4.32 µg/mL (≈ 9.71 µM); in the data set with Leishmania infantum it was 4.32 µg/mL (≈ 9.71 µM); in data set [2], 6.19 µg/mL (≈ 13.9 µM).

On to `CS(=O)(=O)c1ccc(CC(=O)Nc2nc3c(s2)-c2cccc4cccc-3c24)cc1`, for which the “% Inhibition” value in the data set with Brugia malayi came to 0%; in the data set on Onchocerca lienalis it was 11.35%; in the data set with Schistosoma mansoni it was 0%. The IC50 with Plasmodium falciparum K1 came to 7.42 µg/mL (≈ 17.6 µM); in the data set with Trypanosoma cruzi it was 0.317 µg/mL (≈ 0.754 µM); in data set [1], 4.29 µg/mL (≈ 10.2 µM); in the data set on Leishmania infantum it was 4.08 µg/mL (≈ 9.71 µM); in data set [2], 0.688 µg/mL (≈ 1.64 µM).

On to `CCN(C1CCCCC1)S(=O)(=O)c1ccc(C(=O)Nc2nnc(-c3ccccc3)o2)cc1`, for which the “% Inhibition” value in the data set on Brugia malayi is given as 0%; with Onchocerca lienalis, 53.3%; with Schistosoma mansoni, 0%. Moreover, the IC50 is above 13.6 µg/mL in the data set on Plasmodium falciparum K1; 0.431 µg/mL (≈ 0.948 µM) in the data set on Trypanosoma cruzi; 0.528 µg/mL (≈ 1.16 µM) in data set [1]; above 13.6 µg/mL with Leishmania infantum; 1.61 µg/mL (≈ 3.54 µM) in data set [2].

As for `COc1ccc(SCC(=O)Nc2nc(-c3ccccn3)cs2)cc1`, the “% Inhibition” value in the data set on Brugia malayi is 0%; with Onchocerca lienalis, 86.55%; in the data set on Schistosoma mansoni, 0%. The half-inhibitory concentration (IC50) with Plasmodium falciparum K1 was above 10.7 µg/mL; in the data set on Trypanosoma cruzi, 0.356 µg/mL (≈ 0.996 µM); in data set [1], 0.347 µg/mL (≈ 0.971 µM); with Leishmania infantum, above 10.7 µg/mL; in data set [2], above 10.7 µg/mL.
